# Calls of active or inactive are those of the source. The rule behind the calls is not given here.
# What was measured:
# [1] = tested on: Leishmania infantum; experiment: Antileishmanial activity against Leishmania infantum infected in primary peritoneal mouse macrophages by luciferase reporter gene assay; assay type: functional
# Procedure, shortened: (§1)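 Run at LMPH as IC50 determinations. L. infantum was grown in primary peritoneal mouse macrophages and T. cruzi on human lung fibroblasts (MRC-5). Each value is the mean of at least two independent determinations, run alongside MRC-5 and macrophage cytotoxicity tests.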
# [2] = Apparent permeability from apical to basolateral side in human Caco2 cells after 150 mins by LC-MS/MS analysis; assay type: ADME, cell-based; conditions: Caco-2
# [3] = Apparent permeability from basolateral to apical side in human Caco2 cells after 150 mins by LC-MS/MS analysis; assay type: ADME, cell-based; conditions: Caco-2
# [4] = tested on: Trypanosoma cruzi; experiment: […] activity against Trypanosoma cruzi infected in human MRC-5 cells by luciferase reporter gene assay; assay type: functional, cell-based; conditions: MRC5; procedure, shortened: as §1
# [5] = Extrapolated AUCinfinity in swiss albino mouse plasma at 40 mg/kg, po by LC-MS/MS analysis
# [6] = tested on: Mycobacterium tuberculosis; experiment: Antitubercular activity against Mycobacterium tuberculosis infected in BALB/c mouse assessed as reduction in bacterial burden at 100 mg/kg, po qd administered every 5 days a week for 3 weeks; assay type: functional, organism-based
# Procedure, shortened: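 Acute infection model in BALB/c mice: dosing at 100 mg/kg daily, 5 days a week for 3 weeks, starting day 11 after infection. Read-out is CFU reduction in treated mice, usually reported as a ratio of mean CFU reduction versus mice given the reference nitroimidazole.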
structure (smiles),measurement,setting,value
O=[N+]([O-])c1cn2c(n1)OC(COc1ccc(-c3ccc(F)nc3)nc1)CC2 (stereo not drawn),IC50,[1],> 64 µM
C[C@]1(COc2ccc(OC(F)(F)F)cc2)Cn2cc([N+](=O)[O-])nc2O1,Papp A→B at […],[2],22.6 ×10⁻⁶ cm/s
same,Papp B→A at […],[3],24.7 ×10⁻⁶ cm/s
O=[N+]([O-])c1cn2c(n1)OC(COc1ccc(OC(F)(F)F)cc1)CC2 (stereo not drawn),IC50,[4],61 nM
O=[N+]([O-])c1cn2c(n1)OC(COCc1ccc(-c3ccc(OC(F)(F)F)cc3)cc1)CC2 (stereo not drawn),AUC(0-inf),[5],47100 ng·h/mL
O=[N+]([O-])c1cn2c(n1)OC(COc1ccc(-c3ccc(F)cc3)cc1)CC2 (stereo not drawn),IC50,[4],63 nM
C[C@]1(COCc2ccc(-c3ccc(OC(F)(F)F)cc3)cc2)CCn2cc([N+](=O)[O-])nc2O1,Activity,[6],Active
O=[N+]([O-])c1cn2c(n1)OC[C@@H](OCc1ccc(OC(F)(F)F)cc1)C2,Activity,[6],Active

# — ChEMBL document CHEMBL4049454, “7-Substituted 2-Nitro-5,6-dihydroimidazo[2,1-b][1,3]oxazines: Novel Antitubercular Agents Lead to a New Preclinical Candidate for Visceral Leishmaniasis” (J Med Chem, 2017)
